# Reference: the EternaBench riboswitch data
# Test system: MS2 coat protein
# Assay: apparent Kd, MS2 coat protein; higher = weaker binding; RNA-MaP array; FMN 200 µM where present
# How it was run: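 Apparent Kd: the median of filtered binding-curve fits from single clusters. Designs were transcribed on Illumina sequencing-chip clusters by stalled E. coli RNA polymerase and titrated with SNAP-549-labelled MS2 coat protein from 0.7 or 1.5 nM, doubling to 3 µM, in 100 mM Tris-HCl pH 7.5, 80 mM KCl, 4 mM MgCl2, BSA, DTT, yeast tRNA and Tween-20. Each series ran without and then with constant ligand, and green signal was normalised to red-channel RNA signal and control-cluster median Fmax.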
# [1] = designed as: OFF switch for flavin mononucleotide, no ligand
# [2] = ligand present: flavin mononucleotide, designed as: OFF switch for flavin mononucleotide
# [3] = designed as: ON switch for flavin mononucleotide, no ligand
# [4] = ligand present: flavin mononucleotide, designed as: ON switch for flavin mononucleotide
Sequence,apparent Kd [1] [nM],apparent Kd [2] [nM],apparent Kd [3] [nM],apparent Kd [4] [nM]
UUGUAGUACGUAGGAUAUCAAUGAGGAUCACCCUGAGAAGGACGUGAGGACAUGAGGAUCACCCAUGUGGAUCACCCAUGUCAU,191,145,,
AUAUGACAUGAGGAUCACCCAUGUGAGGAUAUAUGCGCAGGUCCAGGGACGGCUGUGCAUAGAAGGUGCUUGGG,307,268,,
CAUCAGUGAGGAUAUCGGGCCUGUGGCUGCUCAGCCCGGUUCGAGAAGGCACAUGAGGAUCACCCAUGUGACGU,20.4,46.8,,
GGUGGACAUGAGGAUCACCCAUGUGAGGAUAUCGGCUGGCUAGUGGCUGACGGCUGCUCGAGAAGGCGCAUUGU,78.3,107,,
GUAGAGUAAGGAUAUGAUGAAUAGGAUAGAAUGGUUAGAAAUCAGAAGGUACAUGAGGAUCACCCAUGUAAUGU,22.7,20.8,,
GGGUACAUCGGAGGAUAUCAUGUAACUACAUGAGGAUCACCCAUGUCGAUGGAGACAUCGGAGAUUGAGAAGGCCGAUGUACCG,,,261,10.1
UUAAAACAUGAGGAUCACCCAUGUGAGGAUAUGAGCCGACUGUCCUGUCGGCAUGUAGUCAGAAGGUGCAGGGU,62.2,109,,
GGAAAGCAAGGAUAUGCAAACAAACAAACAAACAAAAGGGAACAUGAGGAUCACCCAUGUAGAAGGUGCAAACA,40.8,32.5,,
AAACAUGUCCGAGGAUAUCUGGAAACAUUUCCAAGAGAAGGCGGACAUGAGGAUCACCCAUGUCUCUCCUCAUCAAAUCCAAGA,8,77.4,,
CUGAUUUGCUAGAAGGGUGACAUGAGGAUCACCCAUGUGCGGGCAGACCUAUCUUCAUGCCCGCCACAGGAUAUAGCAAUUCGC,,,38.3,48.2
UUAUUUUGUCAAGGAUAUGUAGUAUUGAUUUGAAAACAUGAGGAUCACCCAUGUAUAUGGUGGGAACAGAAGGUGAAUGUUGAA,311,290,,
AGCUGUGGCCGAGGAUAUCUAAUAAUCUCAACCGAAAUAUAAUCGGACAUGAGGAUCACCCAUGUAGAGAAGGCGGUCUCAGCA,36.2,92.8,,
AACCUACAUGAGGAUCACCCAUGUGAGGAUAUAUUGGUAUGGAUGUUAUUUUGUAGAGGUAGAAGGCGCGUGAU,15.4,15.4,,
AAUAACGGAGCUACAUGAGGAUCACCCAUGUACGGGUGAUCCUAGGAUAUGCCCGCAACUAUGUCGCAGAAGGAGGGUUGCCCA,,,20.4,39.7
CAGCCCUGAGGAUAUCCAUCCUUGUACAUGAGGAUCACCCAUGUUUCCCUCUGGGCUUUCGGAGAAGGCAGGUAUC,61,61.7,,
AAUCUGUGAGGAUAUGGUGAGUAGUGCCUGAGCGCUGCUCACCAGAAGGCACAUGAGGAUCACCCAUGUAUGAC,34.2,153,,
AAAAUCUAUAGAGGAUAUCCAUACACUGCAUACGGAGAAGGCUAACAAUCAUGAGGACAUGAGGAUCACCCAUGUUGUGACCAU,,,19.9,13.6
GGAUGACAAAGUCAUCCCUGACGAACAUGAGGAUCACCCAUGUAGGAUAUGCUACUCAAAGAGUAGCAGAAGGACAUGUGUCUU,31.2,150,,
GGUCCAUUAUGAGGAUAUGGCACCUUAUUGGUGCCAGAAGGCAUGUCUAUAGACAUGAGGAUCACCCAUGUAUUAAUUUGGACC,,,360,41.4
CUCAUGAGAGGAUAUACAUGAGGAUCACCCAUGUGGUCAUCUCCUCGGGCUCCAUUACGUAGAAGGCUCAUUUG,41.4,88.4,,
AGGAGUAAAGGGAAUAACAUGAGGAUCACCCAUGUAUGGGAGAGAAGGCAUAUCGGAGGACGAUAUGAGGAUAUUUAAACUUUA,,,106,20.5
GGGUACAUCGGAGGAUAUCAUGUAAAUACAUGAGGAUCACCCAUGUCGAUGGAGGCAUCGGAGAUUGAGAAGGCCGAUGUACCG,,,566,17.6
GUCAGGUGAGGAUAUACGCGGCUGACGAAACGUUAUACCGAGUAGAAGGCACAUGAGGAUCACCCAUGUUCGGG,109,59.6,,
AGGUAACAUGAGGAUCACCCAUGUCAGGAUAUCAGUAAGAUGAGAAUAGAGUAGAGUAUGAGAAGGGACUAUAU,43.6,32.3,,
GAAUAAUUGAUCCUUUUUUAUUACAUGAGGAUCACCCAUGUGCAGGAUAUCGAUUGUUGUAGUUUCGAGAAGGGCAAGAACUGU,187,280,,
AGAGAGAGACAGAAGGGCAAGCUCGAUUGCGGAGAAAGCGAUCGAGCUUGCAGGAUAUGUUGAACAUGAGGAUCACCCAUGUCA,,,7.49,7.62
GUGGUACAUGAGGAUCACCCAUGUUAGGAUAUCGCGUGAGGUUUUACUUCCACACACACGAGAAGGGACGUCUU,44.3,36.2,,
CAGGUAGACUGAGGAUAUACAAUAAAGACCUAGUCUAUCUAGGUCUCCACAUGAGGAUCACCCAUGUAGAAGGCAGUCUGCCUG,18.1,44.2,,

Sequence,apparent Kd [1] [nM],apparent Kd [2] [nM],apparent Kd [3] [nM],apparent Kd [4] [nM]
GUACUGAAGCUUUGCUUUAGUCGUACAUGAGGAUCACCCAUGUAGGAUAUGGUAAGCUUUGCUUACUAGAAGGAUAGAGUGAUC,119,50.2,,
AAAAAAAAAACUGAGGAUAUGAAAUAAUAGACAUGAGGAUCACCCAUGUUUUCGGUCGAAAAAAUGCAGAAGGCAGAAAAAAAAAA,,,31.6,29.1
UCAGGAGUCACAGGAUAUCCGGCGUAGCACACAGGAGAAGGGUGAUCACGAGCACAUGAGGAUCACCCAUGUGACAUUUGUGAG,,,40.4,50.7
UCCAGAUCGCGAGGUAGGAGUAGCAGAAGGCGACCGGUGCCAGAUGACAUGAGGAUCACCCAUGUCGAGGAUAUGCUACAGAAU,6.49,13.2,,
GGAUGACAAAGUCAUCCAAUUCGAACAUGAGGAUCACCCAUGUAGGAUAUGCUACUCAAAGAGUAGCAGAAGGACAUGUGCUUU,37.7,167,,
GAUAGGACAGAGAAGGACAUGGCUAGAGAUACUAGCAUAUGAACCUUCACAUGAGGAUCACCCAUGUAGGAUAUCUGUCCUAUC,3.8,4.86,,
AGUAACAUACUCAACAUGAGGAUCACCCAUGUACUCUCUUGUAAGGAUAUACAUUCGUAUUGAUAGUAGAAGGUACCAAUUAAG,,,53.5,57.4
GAUUAACAUGAGGAUCACCCAUGUCGUUAAAUGGGAGGAUAUACGUGGACCGUAGUCCGCGUAGAAGGCCUAAUUG,,,144,29.2
UGAUUUCAUGUAGGAUAUGCUUGGCGUAGCUACGCAGAAGGACAUGAGGAUCACCCAUGUUUUAGCGUCUGAGUAUAGAUUCUU,35.3,89.7,,
GACUGCCGAGGAUAUACAUGAGGAUCACCCAUGUGCUUCAGCAUUUUUUAAUGCAUGGGUAGAAGGCGGUAGUC,32.6,68.5,,
UUGGAGUUCGUAGGAUAUGUAGGAUAUUCCUACAUGAGGAUCACCCAUGUUUACAUGGAAGAAGGACAGAAGGACGAGCUCCAU,,,1580,16.2
GUAGGGUCAGGAUAUACGGGCGGGAGGAUGUAGUGGAGUUGGUAGAAGGGACAUGAGGAUCACCCAUGUGAGAA,30.7,27.8,,
GUUCUUCCUGUGAGGAUAUCCAUGUGUCGGUGUGUGGAGAAGGUACAUGAGGAUCACCCAUGUCACCCGCGUUU,20.8,22.2,,
GGCCUGUUAGGAUAUUAGUAGUAGUCAGAAUAGACUAUUACUGAGAAGGGACAUGAGGAUCACCCAUGUUGGCC,17.5,19.9,,
AGCGUGUAAGGAUAUACGUCGGACAGCAAAUGCUAUCCCUAGUAGAAGGUACAUGAGGAUCACCCAUGUGUCCA,22.9,58.8,,
UGGACUGGGCAGAAGGGACAUGAGGAUCACCCAUGUCUUGGGCUACUUCAGUCAGGAUAUGCCCAAUAAAUAUCCGUGCAUCAA,13.3,67.1,,
UUACUCAUGUAAGGAUAUGCAGCCGAAACGGCUGCAGAAGGUACUACAAUACAUGAGGAUCACCCAUGUAAAAUAAAUAAAGUU,,,53.7,22.7
CGAUAUACGACGGACGGAAACGUACAUGAGGAUCACCCAUGUAGAAGGCGAUCCGCAACGCGGAUUGAGGAUAUAUAGUAUACA,20.7,14.6,,
GGUCCACAUGAGGAUCACCCAUGUUAGGAUAUCUCGCCCGAGUCGUUAUGGGCCAGGCAGAGAAGGAAUGUGAA,20.4,18.8,,
AGCGGCGCGGGCCACCGCAAAACCAGAAGGACAUGAGGAUCACCCAUGUAACAAAACAGGGCGGUGUAGGAUAUGGCAGACCCA,10.3,11.8,,
CCGACGUCAGGAUAUCUGAUGUCUAACUUCGGUUAGACAUCAGAGAAGGGACAUGAGGAUCACCCAUGUCGGAG,29,52.8,,
GUUCUUCCUGUGAGGAUAUCCAUGUGUCGGUUUGUGGAGAAGGUACAUGAGGAUCACCCAUGUCACCCGCGUUU,14.8,16.3,,
AAGCGAGGGACAGGAUAUGCGGCAAAACUUUCCGCAGAAGGGUCGACAUGAGGAUCACCCAUGUCCUUACGCUCCAAGUAGAGG,,,189,277
AGCUAGUACCGAGGAUAUACAUACAUGAGGAUCACCCAUGUAUACAUGAAUUUAUGAGACUACAUGUAGAAGGCGGUACUAGCA,,,58.9,15.9
GUGCAAACAUGAGGAUAUGUAUUAAAUAAUAAUACAGAAGGCAUGUCAAAUGACAUGAGGAUCACCCAUGUUGGCAAAAUGCGC,,,144,29.7
GGAAAACAUGAGGAUCACCCAUGUAAGGAUAUGCAAAAGGAUAUAGAAGGAAAAAAAAGCAGAAGGUACAAAGG,39.9,74.8,,
GUGUAGAUAUCAGGAUAUCCAUUUCCUACAUGAGGAUCACCCAUGUAGAUGAUCACCCAUGUAAAGGAGAAGGGAUAUCUAUAC,,,206,173
